Experimental data as given in ChEMBL document CHEMBL2146359, “HCV NS5A replication complex inhibitors. Part 2: investigation of stilbene prolinamides” (Bioorg Med Chem Lett, 2012).

Assays:
[1] = system: Hepatitis C virus; test: Antiviral activity against HCV genotype 1b infected in human Huh7 cells assessed as inhibition of viral replication by FRET assay; type: functional, organism-based, Hepacivirus hominis; conditions: Huh-7
In short: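 Replicon potency values are the means of at least two experiments.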

[2] = Cytotoxicity against human HuH7 cells after 72 hrs by Alamar Blue assay; type: cell-based; conditions: Huh-7 cells
[3] = system: Bovine viral diarrhea virus 1; test: Antiviral activity against BVDV1; type: functional, organism-based; conditions: Bovine viral diarrhea virus isolates and strains

| SMILES | EC50 [1] | EC50 [3] | CC50 at 72 h [2] |
| --- | --- | --- | --- |
| C[C@H](C(=O)N1CCC[C@H]1C(=O)Nc1ccc(/C=C/c2ccc(NC(=O)[C@@H]3CCCN3C(=O)[C@@H](C)c3ccccc3)cc2)cc1)c1ccccc1 | 0.005 µM | > 10 µM | > 10 µM |
| O=C(Nc1ccc(/C=C/c2ccc(NC(=O)[C@@H]3CCCN3C(=O)c3cccc4ccccc34)cc2)cc1)[C@@H]1CCCN1C(=O)c1cccc2ccccc12 | 1.63 µM | > 10 µM | > 10 µM |
| N[C@H]1C[C@@H](C(=O)Nc2ccc(/C=C/c3ccc(NC(=O)[C@@H]4C[C@H](N)CN4C(=O)OCc4ccccc4)cc3)cc2)N(C(=O)OCc2ccccc2)C1 | 1.29 µM | > 10 µM | > 10 µM |
| O=C(Nc1ccc(/C=C/c2ccc(NC(=O)[C@@H]3CCCN3C(=O)c3ccccc3)cc2)cc1)[C@@H]1CCCN1C(=O)c1ccccc1 | 0.102 µM | > 10 µM | > 10 µM |
| O=C(Nc1ccc(/C=C/c2ccc(NC(=O)[C@@H]3[C@H]4CCC[C@H]4CN3C(=O)OCc3ccccc3)cc2)cc1)[C@@H]1[C@H]2CCC[C@H]2CN1C(=O)OCc1ccccc1 | 0.12 µM | > 10 µM | > 10 µM |
| O=C(Nc1ccc(/C=C/c2ccc(NC(=O)[C@@H]3C4CC4CN3C(=O)OCc3ccccc3)cc2)cc1)[C@@H]1C2CC2CN1C(=O)OCc1ccccc1 (stereo partly drawn) | 0.089 µM | > 10 µM | > 10 µM |
| CCc1ccccc1C(=O)N1CCC[C@H]1C(=O)Nc1ccc(/C=C/c2ccc(NC(=O)[C@@H]3CCCN3C(=O)c3ccccc3CC)cc2)cc1 | 1.13 µM | > 10 µM | > 10 µM |
| O=C(Nc1ccc(/C=C/c2ccc(NC(=O)[C@@H]3CCN3C(=O)OCc3ccccc3)cc2)cc1)[C@@H]1CCN1C(=O)OCc1ccccc1 | 0.058 µM | > 10 µM | > 10 µM |
| C[C@H](NC(=O)OCc1ccccc1)C(=O)Nc1ccc(/C=C/c2ccc(NC(=O)[C@H](C)NC(=O)OCc3ccccc3)cc2)cc1 | 3.21 µM | > 10 µM | > 10 µM |
| O=C(Nc1ccc(/C=C/c2ccc(NC(=O)[C@@H]3CCCN3C(=O)c3ccc4occc4c3)cc2)cc1)[C@@H]1CCCN1C(=O)c1ccc2occc2c1 | 0.056 µM | > 10 µM | > 10 µM |
| O=C(Nc1ccc(/C=C/c2ccc(NC(=O)[C@@H]3CCCN3C(=O)Cc3ccncc3)cc2)cc1)[C@@H]1CCCN1C(=O)Cc1ccncc1 | 0.172 µM | > 10 µM | > 10 µM |
| C[C@@H](C(=O)Nc1ccc(/C=C/c2ccc(NC(=O)[C@H](C)N(C)C(=O)OCc3ccccc3)cc2)cc1)N(C)C(=O)OCc1ccccc1 | 0.0731 µM | > 10 µM | > 10 µM |
| Cc1cc(CC(=O)N2CCC[C@H]2C(=O)Nc2ccc(/C=C/c3ccc(NC(=O)[C@@H]4CCCN4C(=O)Cc4cc(C)no4)cc3)cc2)on1 | 0.0762 µM | > 10 µM | > 10 µM |
| Cc1nc2ccccn2c1C(=O)N1CCC[C@H]1C(=O)Nc1ccc(/C=C/c2ccc(NC(=O)[C@@H]3CCCN3C(=O)c3c(C)nc4ccccn34)cc2)cc1 | 0.0868 µM | > 10 µM | > 10 µM |
| O=C(Nc1ccc(/C=C/c2ccc(NC(=O)[C@@H]3COCN3C(=O)OCc3ccccc3)cc2)cc1)[C@@H]1COCN1C(=O)OCc1ccccc1 | 0.00614 µM | > 10 µM | > 10 µM |
| Cc1nc2sccn2c1C(=O)N1CCC[C@H]1C(=O)Nc1ccc(/C=C/c2ccc(NC(=O)[C@@H]3CCCN3C(=O)c3c(C)nc4sccn34)cc2)cc1 | 0.0579 µM | > 10 µM | > 10 µM |
| O=C(Nc1ccc(/C=C/c2ccc(NC(=O)[C@@H]3CCCN3C(=O)C3Cc4ccccc4O3)cc2)cc1)[C@@H]1CCCN1C(=O)C1Cc2ccccc2O1 (stereo partly drawn) | 0.011 µM | > 10 µM | > 10 µM |
| CCO[C@@H]1C[C@@H](C(=O)Nc2ccc(/C=C/c3ccc(NC(=O)[C@@H]4C[C@@H](OCC)CN4C(=O)OCc4ccccc4)cc3)cc2)N(C(=O)OCc2ccccc2)C1 | 0.038 µM | > 10 µM | > 10 µM |
| O=C(Nc1ccc(/C=C/c2ccc(NC(=O)[C@@H]3CCCN3C(=O)Cc3ccccc3)cc2)cc1)[C@@H]1CCCN1 | 1.39 µM | > 10 µM | > 10 µM |
| C[C@@H](C(=O)N1CCC[C@H]1C(=O)Nc1ccc(/C=C/c2ccc(NC(=O)[C@@H]3CCCN3C(=O)[C@H](C)c3ccccc3)cc2)cc1)c1ccccc1 | < 0.005 µM | > 10 µM | > 10 µM |
| O=C(Nc1ccc(/C=C/c2ccc(NC(=O)[C@@H]3CCCN3C(=O)Cc3ccccc3)cc2)cc1)[C@@H]1CCCN1C(=O)Cc1ccccc1 | – | > 10 µM | > 10 µM |

Further lines, with some results ahead:

| EC50 [1] | EC50 [3] | SMILES | CC50 at 72 h [2] |
| --- | --- | --- | --- |
| 0.00128 µM | > 10 µM | O=C(Nc1ccc(/C=C/c2ccc(NC(=O)[C@@H]3CCCN3C(=O)Cc3cccs3)cc2)cc1)[C@@H]1CCCN1C(=O)Cc1cccs1 | > 10 µM |
| 0.0867 µM | > 10 µM | Cn1cnc(CC(=O)N2CCC[C@H]2C(=O)Nc2ccc(/C=C/c3ccc(NC(=O)[C@@H]4CCCN4C(=O)Cc4cn(C)cn4)cc3)cc2)c1 | > 10 µM |
| 0.00222 µM | > 10 µM | O=C(Nc1ccc(/C=C/c2ccc(NC(=O)[C@@H]3CCCN3C(=O)Cc3ccccn3)cc2)cc1)[C@@H]1CCCN1C(=O)Cc1ccccn1 | > 10 µM |
| 0.111 µM | > 10 µM | O=C(Nc1ccc(/C=C/c2ccc(NC(=O)[C@@H]3CCCN3C(=O)c3c[nH]c4ccccc34)cc2)cc1)[C@@H]1CCCN1C(=O)c1c[nH]c2ccccc12 | > 10 µM |
| 2.38 µM | > 10 µM | CC(=O)N1CCC[C@H]1C(=O)Nc1ccc(/C=C/c2ccc(NC(=O)[C@@H]3CCCN3C(C)=O)cc2)cc1 | > 10 µM |
| 0.0102 µM | > 10 µM | Cn1cccc1CC(=O)N1CCC[C@H]1C(=O)Nc1ccc(/C=C/c2ccc(NC(=O)[C@@H]3CCCN3C(=O)Cc3cccn3C)cc2)cc1 | > 10 µM |
| 10 µM | > 10 µM | O=C(Nc1ccc(/C=C/c2ccc(NC(=O)[C@@H]3CCCN3C(=O)c3ccc4ccccc4c3)cc2)cc1)[C@@H]1CCCN1C(=O)c1ccc2ccccc2c1 | > 10 µM |
| 0.35 µM | > 10 µM | CC(C)(C)O[C@H]1C[C@@H](C(=O)Nc2ccc(/C=C/c3ccc(NC(=O)[C@@H]4C[C@H](OC(C)(C)C)CN4C(=O)OCc4ccccc4)cc3)cc2)N(C(=O)OCc2ccccc2)C1 | > 10 µM |
| 0.0669 µM | > 10 µM | O=C(Nc1ccc(/C=C/c2ccc(NC(=O)[C@@H]3Cc4ccccc4N3C(=O)OCc3ccccc3)cc2)cc1)[C@@H]1Cc2ccccc2N1C(=O)OCc1ccccc1 | > 10 µM |
| < 0.005 µM | > 10 µM | CO[C@H]1C[C@@H](C(=O)Nc2ccc(/C=C/c3ccc(NC(=O)[C@@H]4C[C@H](OC)CN4C(=O)OCc4ccccc4)cc3)cc2)N(C(=O)OCc2ccccc2)C1 | > 10 µM |
| > 10 µM | > 10 µM | CC(C)(C)NC(=O)O[C@@H]1C[C@@H](C(=O)Nc2ccc(/C=C/c3ccc(NC(=O)[C@@H]4C[C@@H](OC(=O)NC(C)(C)C)CN4C(=O)OCc4ccccc4)cc3)cc2)N(C(=O)OCc2ccccc2)C1 | > 10 µM |
| 0.00257 µM | > 10 µM | C[C@H](NC(=O)Cc1ccccc1)C(=O)Nc1ccc(/C=C/c2ccc(NC(=O)[C@@H]3CCCN3C(=O)Cc3ccccc3)cc2)cc1 | > 10 µM |
